Data taken from ChEMBL document CHEMBL1828597, “Tyrosyl-tRNA synthetase inhibitors as antibacterial agents: synthesis, molecular docking and structure-activity relationship analysis of 3-aryl-4-arylaminofuran-2(5H)-ones” (Eur J Med Chem, 2011).
≈ marks a conversion by molar mass, not a printed value.

Experiments:
Staphylococcus aureus = test: Antibacterial activity against Staphylococcus aureus ATCC 25923 after 24 hrs by MTT assay; type: functional; conditions: ATCC 25923, 24 h
Outline: (§1)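 LB medium, inocula of about 10⁵ cfu/mL in 96-well plates against serially diluted compounds (DMSO stock diluted in 50% v/v DMSO/PBS), 37 °C for 24 h. Read-out: PBS containing 2 mg/mL MTT added for 4–5 h at room temperature, wells emptied, solubilizer added for 12 h at room temperature, then OD at 550 nm. MIC₅₀ from this colorimetric read.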

Bacillus subtilis = test: Antibacterial activity against Bacillus subtilis ATCC 6633 after 24 hrs by MTT assay; type: functional; conditions: ATCC 6633, 24 h; outline: as §1
[1] = Inhibition of Staphylococcus aureus TyrRS assessed as inhibition of [3H]tyrosine incorporation after 10 mins by liquid scintillation counting
Escherichia coli = test: Antibacterial activity against Escherichia coli ATCC 35218 after 24 hrs by MTT assay; type: functional; conditions: ATCC 35218, 24 h; outline: as §1
Candida albicans = test: Antifungal activity against Candida albicans ATCC 10231 after 48 hrs by MTT assay; conditions: ATCC 10231, 48 h

| Compound | MIC50 (Staphylococcus aureus) | MIC50 (Bacillus subtilis) | IC50 [1] | MIC50 (Escherichia coli) | MIC50 (Candida albicans) |
| --- | --- | --- | --- | --- | --- |
| O=C1OCC(Nc2cc(Cl)cc(Cl)c2)=C1c1ccc(O)cc1 | 2.9 µg/mL (≈ 8.63 µM) | 9.8 µg/mL (≈ 29.2 µM) | 3.5 µM | > 50 µg/mL | 10.2 µg/mL (≈ 30.3 µM) |
| O=C1OCC(Nc2ccccn2)=C1c1ccc(Br)cc1 | 39 µg/mL (≈ 118 µM) | > 50 µg/mL | 25.6 µM | > 50 µg/mL | > 50 µg/mL |
| CC(=O)N1CCN(c2ccc(OCC3COC(Cn4ccnc4)(c4ccc(Cl)cc4Cl)O3)cc2)CC1 (centres undefined) [KETOCONAZOLE] |  |  |  |  | 4.1 µg/mL (≈ 7.71 µM) |
| CC1(C)S[C@@H]2[C@H](NC(=O)Cc3ccccc3)C(=O)N2[C@H]1C(=O)O [PENICILLIN G] |  |  |  | 2 µg/mL (≈ 5.98 µM) |  |
| O=C1OCC(Nc2ccc(Br)cc2)=C1c1cccc(Br)c1 | 6.5 µg/mL (≈ 15.9 µM) | 31.6 µg/mL (≈ 77.2 µM) | 5.4 µM | > 50 µg/mL | 18.7 µg/mL (≈ 45.7 µM) |
| COc1ccc(NC2=C(c3ccc(Br)cc3)C(=O)OC2)cc1 | > 50 µg/mL | > 50 µg/mL | 97.6 µM | > 50 µg/mL | > 50 µg/mL |
| O=C1OCC(Nc2cc(Br)cc(Br)c2)=C1c1cccc(Br)c1 | 2.3 µg/mL (≈ 4.71 µM) | 8.8 µg/mL (≈ 18 µM) | 1.9 µM | > 50 µg/mL | 8.5 µg/mL (≈ 17.4 µM) |
| O=C1OCC(Nc2cc(Br)cc(Br)c2)=C1c1ccc(F)cc1 | 10.2 µg/mL (≈ 23.9 µM) | 38.6 µg/mL (≈ 90.4 µM) | 9.2 µM | > 50 µg/mL | 28.6 µg/mL (≈ 67 µM) |
| O=C1OCC(Nc2cc(F)cc(F)c2)=C1c1ccc(Br)cc1 | 7.1 µg/mL (≈ 19.4 µM) | 19.4 µg/mL (≈ 53 µM) | 6.3 µM | > 50 µg/mL | 21.7 µg/mL (≈ 59.3 µM) |
| O=C1OCC(Nc2ccc([N+](=O)[O-])cc2)=C1c1ccc(Br)cc1 | > 50 µg/mL | > 50 µg/mL | 63.3 µM | > 50 µg/mL | > 50 µg/mL |
| O=C1OCC(Nc2cccc(O)c2)=C1c1ccc(Br)cc1 | 25.2 µg/mL (≈ 72.8 µM) | > 50 µg/mL | 15.4 µM | > 50 µg/mL | > 50 µg/mL |
| O=C1OCC(Nc2ccc(Cl)cc2)=C1c1ccc(Br)cc1 | 12.6 µg/mL (≈ 34.6 µM) | > 50 µg/mL | 15.2 µM | > 50 µg/mL | 25.7 µg/mL (≈ 70.5 µM) |
| COc1ccc(C2=C(Nc3cc(Cl)cc(Cl)c3)COC2=O)cc1 | 1.8 µg/mL (≈ 5.14 µM) | 9.6 µg/mL (≈ 27.4 µM) | 1.6 µM | > 50 µg/mL | 7.2 µg/mL (≈ 20.6 µM) |
| O=C1OCC(Nc2cccc([N+](=O)[O-])c2)=C1c1ccc(Br)cc1 | 10.8 µg/mL (≈ 28.8 µM) | 28.6 µg/mL (≈ 76.2 µM) | 10.3 µM | > 50 µg/mL | 26.3 µg/mL (≈ 70.1 µM) |
| NC[C@H]1O[C@H](O[C@H]2[C@H](O)[C@@H](O[C@H]3O[C@H](CO)[C@@H](O)[C@H](N)[C@H]3O)[C@H](N)C[C@@H]2N)[C@H](O)[C@@H](O)[C@@H]1O [KANAMYCIN] | 1.1 µg/mL (≈ 2.27 µM) | 0.42 µg/mL (≈ 0.867 µM) |  |  |  |
| Cc1ccc(NC2=C(c3ccc(Br)cc3)C(=O)OC2)cc1 | > 50 µg/mL | > 50 µg/mL | > 100 µM | > 50 µg/mL | > 50 µg/mL |
| O=C1OCC(Nc2cc(Br)cc(Br)c2)=C1c1ccc(Br)cc1 | 23.5 µg/mL (≈ 48.2 µM) | > 50 µg/mL | 13.6 µM | > 50 µg/mL | 49.2 µg/mL (≈ 101 µM) |
| COc1cc(NC2=C(c3ccc(Br)cc3)C(=O)OC2)cc(OC)c1 | > 50 µg/mL | > 50 µg/mL | 17.5 µM | > 50 µg/mL | > 50 µg/mL |
| O=C1OCC(Nc2ccccc2)=C1c1ccc(Br)cc1 | 27.8 µg/mL (≈ 84.2 µM) | 41.7 µg/mL (≈ 126 µM) | 16.6 µM | > 50 µg/mL | 37.5 µg/mL (≈ 114 µM) |
| O=C1OCC(Nc2ccc(O)cc2)=C1c1ccc(Br)cc1 | > 50 µg/mL | > 50 µg/mL | 85.2 µM | > 50 µg/mL | > 50 µg/mL |
| O=C1OCC(Nc2ccc(Br)cc2)=C1c1ccc(Br)cc1 | 23.1 µg/mL (≈ 56.5 µM) | > 50 µg/mL | 11.4 µM | > 50 µg/mL | 41.8 µg/mL (≈ 102 µM) |
| O=C1OCC(Nc2cc(Cl)cc(Cl)c2)=C1c1ccc(Br)cc1 | 0.42 µg/mL (≈ 1.05 µM) | 2.2 µg/mL (≈ 5.51 µM) | 0.39 µM | > 50 µg/mL | 5.8 µg/mL (≈ 14.5 µM) |
| O=C1OCC(Nc2cccc([N+](=O)[O-])c2)=C1c1ccccc1 | > 50 µg/mL | > 50 µg/mL | 44.6 µM | > 50 µg/mL | > 50 µg/mL |
| COc1ccccc1NC1=C(c2ccc(Br)cc2)C(=O)OC1 | > 50 µg/mL | > 50 µg/mL | 36.8 µM | > 50 µg/mL | > 50 µg/mL |
| O=C1OCC(Nc2ccccc2[N+](=O)[O-])=C1c1ccc(Br)cc1 | > 50 µg/mL | > 50 µg/mL | 67.3 µM | > 50 µg/mL | > 50 µg/mL |
| CN(C1=C(c2ccc(Br)cc2)C(=O)OC1)c1ccccc1 | 45.8 µg/mL (≈ 133 µM) | > 50 µg/mL | 29.4 µM | > 50 µg/mL | > 50 µg/mL |

Second part, the compound after the results:

| MIC50 (Staphylococcus aureus) | MIC50 (Bacillus subtilis) | IC50 [1] | MIC50 (Escherichia coli) | MIC50 (Candida albicans) | Compound |
| --- | --- | --- | --- | --- | --- |
| 21.5 µg/mL (≈ 67.2 µM) | 47.5 µg/mL (≈ 148 µM) | 15.7 µM | > 50 µg/mL | 46.8 µg/mL (≈ 146 µM) | O=C1OCC(Nc2ccccc2Cl)=C1c1cccc(Cl)c1 |
| 49.4 µg/mL (≈ 156 µM) | > 50 µg/mL | 32.5 µM | > 50 µg/mL | > 50 µg/mL | COc1ccccc1NC1=C(c2cccc(Cl)c2)C(=O)OC1 |
| 2.9 µg/mL (≈ 8.18 µM) | 13.4 µg/mL (≈ 37.8 µM) | 2.9 µM | > 50 µg/mL | 10.1 µg/mL (≈ 28.5 µM) | O=C1OCC(Nc2cc(Cl)cc(Cl)c2)=C1c1cccc(Cl)c1 |
| 34.6 µg/mL (≈ 94.9 µM) | > 50 µg/mL | 21 µM | > 50 µg/mL | 49.3 µg/mL (≈ 135 µM) | O=C1OCC(Nc2ccccc2Cl)=C1c1ccc(Br)cc1 |
| > 50 µg/mL | > 50 µg/mL | 49.7 µM | > 50 µg/mL | > 50 µg/mL | O=C1OCC(Nc2ccccc2[N+](=O)[O-])=C1c1cccc(Cl)c1 |
| 4.6 µg/mL (≈ 14.4 µM) | 11.7 µg/mL (≈ 36.5 µM) | 4.3 µM | > 50 µg/mL | 12.2 µg/mL (≈ 38.1 µM) | O=C1OCC(Nc2cccc(Cl)c2)=C1c1cccc(Cl)c1 |
| > 50 µg/mL | > 50 µg/mL | 89.9 µM | > 50 µg/mL | > 50 µg/mL | O=C1OCC(Nc2ccccc2Cl)=C1c1ccccc1 |
| 0.06 µg/mL (≈ 0.15 µM) | 1.2 µg/mL (≈ 3.01 µM) | 0.09 µM | > 50 µg/mL | 5.4 µg/mL (≈ 13.5 µM) | O=C1OCC(Nc2cc(Cl)cc(Cl)c2)=C1c1cccc(Br)c1 |
| 32.1 µg/mL (≈ 112 µM) | > 50 µg/mL | 20.8 µM | > 50 µg/mL | 41.8 µg/mL (≈ 146 µM) | O=C1OCC(Nc2cccc(Cl)c2)=C1c1ccccc1 |
| 3.3 µg/mL (≈ 10.3 µM) | 10.9 µg/mL (≈ 34 µM) | 2.4 µM | > 50 µg/mL | 9.7 µg/mL (≈ 30.3 µM) | O=C1OCC(Nc2cccc(Cl)c2)=C1c1ccc(Cl)cc1 |
| > 50 µg/mL | > 50 µg/mL | > 100 µM | > 50 µg/mL | > 50 µg/mL | O=C1OCC(Nc2ccccc2[N+](=O)[O-])=C1c1ccccc1 |
| 2.5 µg/mL (≈ 6.86 µM) | 11.3 µg/mL (≈ 31 µM) | 1.7 µM | > 50 µg/mL | 9 µg/mL (≈ 24.7 µM) | O=C1OCC(Nc2cccc(Cl)c2)=C1c1ccc(Br)cc1 |
